Measurements from ChEMBL document CHEMBL5661977, “BI 6727, a Polo-like kinase inhibitor with improved pharmacokinetic profile and broad antitumor activity” (Clin Cancer Res, 2009).
Activity calls are given as the source filed them. The rule behind the calls is not given here.

Tests used:
[1] = test system: THP-1; assay: Antimitotic activity against human THP-1 cells assessed as inhibition of cell proliferation incubated for 72 hrs by Alamar blue based fluorescence spectrophotometric analysis; type: functional; settings: THP-1, 72 h
Method in brief: (§1)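 Cancer cell lines were cultured per supplier instructions and exposed to various inhibitor concentrations for 72 h. Growth was read as Alamar blue conversion by fluorescence. EC50 (50% growth inhibition) was extrapolated from the dose-response curve fit.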

[2] = AUC (0 to 24 hrs) in human HCT-116 cells xenografted in BomTac:NMRI-Foxn1nu mouse at 30 mg/kg, iv administered once a week upto 6 weeks by HPLC-MS/MS analysis; type: ADME, organism-based; settings: in vivo, 1008 h
[3] = Tmax in BomTac:NMRI-Foxn1nu mouse at 50 mg/kg, po by HPLC-MS/MS analysis; type: ADME, organism-based; settings: in vivo
Method in brief: (§2)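 Single oral gavage of BI 6727 suspended in 0.5% hydroxyethyl-cellulose (10 mL/kg) to female nude mice or male Wistar rats. EDTA plasma levels measured over time by HPLC-MS/MS with internal standard. AUC0-24 by trapezoidal rule. Parameters from noncompartmental analysis.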

[4] = test system: NCI-H460; assay: Antimitotic activity against human NCI-H460 cells assessed as inhibition of cell proliferation incubated for 72 hrs by Alamar blue based fluorescence spectrophotometric analysis; type: functional; settings: NCI-H460, 72 h; method in brief: as §1
[5] = test system: HCT-116; assay: Antitumor activity against human HCT-116 cells xenografted in BomTac:NMRI-Foxn1nu mouse assessed as tumor regression at 15 mg/kg, iv administered twice a week on consecutive days; type: functional, organism-based
Method in brief: (§3)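 Female nude mice bore s.c. HCT 116 (2×10^6 cells), NCI-H460 (1×10^6 cells) or serially transplanted CXB1 tumor pieces. At ~50–100 mm³, mice were randomized into groups of 10 and dosed i.v. (0.1 N HCl/saline) or by gavage (0.5% hydroxyethyl-cellulose) at 10 mL/kg. Calipers read thrice weekly, volume = length×width²×π/6. T/C from median volumes on the last day.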

[6] = Tmax in Wistar rat at 30 mg/kg, po by HPLC-MS/MS analysis; type: ADME, organism-based; settings: in vivo; method in brief: as §2
[7] = test system: HCT-116; assay: Antitumor activity against human HCT-116 cells xenografted in BomTac:NMRI-Foxn1nu mouse assessed as tumor growth delay at 25 mg/kg, iv administered twice a week on consecutive days; type: functional, organism-based; method in brief: as §3
[8] = AUC (0 to 24 hrs) in human HCT-116 cells xenografted in BomTac:NMRI-Foxn1nu mouse at 50 mg/kg, po administered once a week upto 6 weeks by HPLC-MS/MS analysis; type: ADME, organism-based; settings: in vivo, 1008 h
[9] = AUC (0-24hrs) in Wistar rat at 30 mg/kg, po by HPLC-MS/MS analysis; type: ADME, organism-based; settings: in vivo
Method in brief: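 Single oral dose to female nude mice or male Wistar rats. EDTA plasma was collected over 24 h and quantified by LC-MS/MS after extraction with internal standard. AUC0-24 was calculated from the concentration-time profile by the trapezoidal rule using noncompartmental analysis.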

[10] = AUC (0 to 24 hrs) in human HCT-116 cells xenografted in BomTac:NMRI-Foxn1nu mouse at 7 mg/kg, po administered daily upto 6 weeks by HPLC-MS/MS analysis; type: ADME, organism-based; settings: in vivo, 1008 h
[11] = test system: HCT-116; assay: Antitumor activity against human HCT-116 cells xenografted in BomTac:NMRI-Foxn1nu mouse assessed as T/C at 50 mg/kg, po administered once a week upto 6 weeks relative to control; type: functional; method in brief: as §3
[12] = test system: HCT-116; assay: Antitumor activity against human HCT-116 cells xenografted in BomTac:NMRI-Foxn1nu mouse assessed as T/C at 7 mg/kg, po administered daily upto 6 weeks relative to control; type: functional; method in brief: as §3
[13] = test system: HCT-116; assay: Antitumor activity against human HCT-116 cells xenografted in BomTac:NMRI-Foxn1nu mouse assessed as T/C at 25 mg/kg, iv administered twice a week upto 6 weeks relative to control; type: functional; method in brief: as §3
[14] = test system: NCI-H460; assay: Antimitotic activity against human NCI-H460 cells assessed as cell cycle block in G2-M phase measuring by accumulation of 4N DNA content at 100 nmol/L incubated for 24 hrs by PI staining based flow cytometric analysis; type: functional
Method in brief: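 Log-phase NCI-H460 cells were treated with 0.1% DMSO or inhibitor (dose series for 24 h; 100 nmol/L time course at 0, 24, 48, 72 h). Cells were fixed in 80% ethanol, permeabilized with 0.25% Triton X-100 for 5 min, then given 0.1% RNase plus 10 µg/mL propidium iodide for 20 min at RT. DNA content was read by flow cytometry.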

[15] = test system: BRO melanoma cell line; assay: Antimitotic activity against human BRO melanoma cell line assessed as inhibition of cell proliferation incubated for 72 hrs by Alamar blue based fluorescence spectrophotometric analysis; type: functional
[16] = test system: NCI-H460; assay: Induction of apoptosis in human NCI-H460 cells assessed as cleaved PRAP fragment level at 100 nmol/L incubated for 24 hrs by westernblot analysis; type: functional, cell-based
Method in brief: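 Exponentially growing NCI-H460 cells treated with compound or DMSO control for 24 or 48 h, then harvested. Cleaved PARP fragment detected by Western blot.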

[17] = AUC (0 to 24 hrs) in human NCI-H460 cells xenografted in BomTac:NMRI-Foxn1nu mouse at 10 mg/kg, po administered daily upto 6 weeks by HPLC-MS/MS analysis; type: ADME, organism-based; settings: in vivo, 1008 h
[18] = Drug uptake in human HCT-116 cells xenografted in BomTac:NMRI-Foxn1nu mouse at 35 mg/kg, iv measured after 168 hrs by HPLC-MS/MS analysis; type: ADME, organism-based, Neoplasm; settings: tumour (HCT-116 xenograft)
Method in brief: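 Female nude mice bearing s.c. HCT 116 xenografts (2 × 10⁶ cells), n = 3 per time point, given a single i.v. dose. Tumor, organs and EDTA plasma collected at 1, 8, 24, 48, 96 and 168 h. Tissue extracts and plasma analysed by HPLC-MS/MS. Tissue nmol/mg converted to nmol/L assuming density 1.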

[19] = Oral bioavailability in dog by HPLC-MS/MS analysis; type: ADME, organism-based, Canis lupus familiaris; settings: in vivo
[20] = AUC (0 to 24 hrs) in human HCT-116 cells xenografted in BomTac:NMRI-Foxn1nu mouse at 15 mg/kg, iv administered twice a week upto 6 weeks by HPLC-MS/MS analysis; type: ADME, organism-based; settings: in vivo, 1008 h
[21] = Antitumor activity against human CXB1 cells xenografted in BomTac:NMRI-Foxn1nu mouse assessed as T/C at 15 mg/kg, iv administered twice a week upto 6 weeks relative to control; type: functional, CXB1 cell; method in brief: as §3
[22] = Cmax in Wistar rat at 10 mg/kg, iv by HPLC-MS/MS analysis; type: ADME, organism-based; settings: in vivo
Method in brief: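 Male Wistar Crl:WI (Han) rats, n = 4, given a single 5-min i.v. infusion. BI 6727 measured in EDTA plasma at various times after the infusion started, by HPLC-MS/MS with internal standard. Parameters came from noncompartmental analysis. Terminal half-life was taken from the last two time points after i.v. dosing.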

[23] = Cmax in BomTac:NMRI-Foxn1nu mouse at 50 mg/kg, po by HPLC-MS/MS analysis; type: ADME, organism-based; settings: in vivo; method in brief: as §2
[24] = test system: HCT-116; assay: Antitumor activity against human HCT-116 cells xenografted in BomTac:NMRI-Foxn1nu mouse assessed as tumor regression at 25 mg/kg, iv administered twice a week on consecutive days; type: functional, organism-based; method in brief: as §3

EC50 [1]: 0.036 µM | AUC [2]: 52 µM·h | Tmax [3]: 1.7 h | EC50 [4]: 0.021 µM | Tmax [6]: 6.7 h | AUC [8]: 44 µM·h | AUC(0-t) [9]: 34 µM·h | AUC [10]: 44 µM·h | EC50 [15]: 0.011 µM | AUC [17]: 61 µM·h | concentration at 168 h [18]: 4 µM | bioavailability [19]: 53% | AUC [20]: 37 µM·h | Cmax [22]: 11.9 µM | Cmax [23]: 5.7 µM
SMILES: CC[C@@H]1C(=O)N(C)c2cnc(Nc3ccc(C(=O)N[C@H]4CC[C@H](N5CCN(CC6CC6)CC5)CC4)cc3OC)nc2N1C(C)C [VOLASERTIB]
Activity [5]: Active | Activity [7]: Active | T/C [11]: 2% | T/C [12]: 3% | T/C [13]: 0.3% | Activity [14]: Active | Activity [16]: Active | T/C [21]: 12% | Activity [24]: Active
